# Laboratory results reported in ChEMBL document CHEMBL4316592, “Synthesis of new derivatives of boehmeriasin A and their biological evaluation in liver cancer” (Eur J Med Chem, 2019).
# pIC50: −log10 of the molar value. The source made the active and inactive calls. No cut-off for these calls is given here.
# Assays:
# [1] = tested on: MCF-12A; experiment: Cytotoxicity against human MCF12A cells after 72 hrs by SRB assay; format: cell-based; conditions: for IC50: mcf-12a; for pIC50: Homo sapiens, MCF-12A, 72 h, read-out: IC50
# [2] = tested on: Hep 3B2; experiment: Cytotoxicity against human Hep3B cells after 72 hrs by SRB assay; format: functional, cell-based
# Method in brief: (§1)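 SRB assay. Cells plated per well (HCT116 3000; Huh7, Hep3B, HepG2, MCF-7 2000; Mahlavu, FOCUS, SNU475 1000) and grown 24 h. Compounds came from 20 mM DMSO stocks and were tested in triplicate, 40 to 2,5 (or 2,5 to 0,03) per printed range, for 72 h. Cells fixed in 10% TCA, stained with 0.4% SRB, dye dissolved in 10 mM Tris, A515 read. IC50 derived after DMSO normalization.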
# [3] = Cytotoxicity against human FOCUS cells after 72 hrs by SRB assay; format: functional, cell-based; method in brief: as §1
# [4] = tested on: Mahlavu; experiment: Cytotoxicity against human Mahlavu cells after 72 hrs by SRB assay; format: functional, cell-based; conditions: for IC50: mahlavu; for pIC50: Homo sapiens, Mahlavu, 72 h, read-out: IC50; method in brief: as §1
# [5] = tested on: HCT-116; experiment: Cytotoxicity against human HCT116 cells after 72 hrs by SRB assay; format: functional, cell-based; conditions: for pIC50: Homo sapiens, HCT-116, 72 h, read-out: IC50; method in brief: as §1
# [6] = tested on: SNU-475; experiment: Cytotoxicity against human SNU475 cells after 72 hrs by SRB assay; format: functional, cell-based; method in brief: as §1
# [7] = tested on: MCF7; experiment: Cytotoxicity against human MCF7 cells after 72 hrs by SRB assay; format: functional, cell-based; conditions: for pIC50: Homo sapiens, MCF7, 72 h, read-out: IC50; method in brief: as §1
# [8] = tested on: Huh-7; experiment: Cytotoxicity against human HuH7 cells after 72 hrs by SRB assay; format: functional, cell-based; conditions: for IC50: huh-7; for pIC50: Homo sapiens, Huh-7, 72 h, read-out: IC50; method in brief: as §1
# [9] = tested on: HepG2; experiment: Cytotoxicity against human HepG2 cells after 72 hrs by SRB assay; format: functional, cell-based; conditions: hepg2; method in brief: as §1
# [10] = tested on: Mahlavu; experiment: Induction of apoptosis in human Mahlavu cells assessed as increase in cytochrome C levels by Hoechst staining-based assay; format: functional, cell-based
# Method in brief: (§2)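 Cells were seeded on coverslips and treated after 24 h with compound at a single concentration for 72 h. Camptothecin was the positive control, with DMSO solvent control at matched volume. Cells were fixed in ice-cold methanol for 15 min, then given anti-cytochrome c (1:100 in 0.1% TBS-Tween) for 1 h and FITC secondary (1:200) for 1 h. Nuclei were counterstained and imaged by fluorescence microscopy.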
# [11] = tested on: Huh-7; experiment: Induction of apoptosis in human HuH7 cells assessed as increase in cytochrome C levels by Hoechst staining-based assay; format: functional, cell-based; method in brief: as §2
# [12] = tested on: MCF-10A; experiment: Cytotoxicity against human MCF10A cells after 72 hrs by SRB assay; format: cell-based
# [13] = tested on: Mahlavu; experiment: Induction of apoptosis in human Mahlavu cells assessed as viable cells at 1 uM after 24 hrs by Annexin V-FITC/propidium iodide staining-based flow cytometric analysis (reference value: 98.51%); format: functional; conditions: read-out: Activity
# [14] = tested on: Mahlavu; experiment: Induction of apoptosis in human Mahlavu cells assessed as late apoptotic cells at 1 uM after 48 hrs by Annexin V-FITC/propidium iodide staining-based flow cytometric analysis (reference value: 1.45%); format: functional
# [15] = tested on: Huh-7; experiment: Induction of apoptosis in human HuH7 cells assessed as viable cells at 1 uM after 72 hrs by Annexin V-FITC/propidium iodide staining-based flow cytometric analysis (reference value: 97.20%); format: functional; conditions: Huh-7, 72 h, read-out: Activity
# [16] = tested on: Huh-7; experiment: Induction of apoptosis in human HuH7 cells assessed as early apoptotic cells at 1 uM after 72 hrs by Annexin V-FITC/propidium iodide staining-based flow cytometric analysis (reference value: 0.03%); format: functional
# [17] = tested on: Mahlavu; experiment: Induction of apoptosis in human Mahlavu cells assessed as chromatin condensation at 1 uM by Hoechst staining-based assay; format: functional, cell-based
# [18] = tested on: Mahlavu; experiment: Induction of apoptosis in human Mahlavu cells assessed as necrotic cells at 1 uM after 48 hrs by Annexin V-FITC/propidium iodide staining-based flow cytometric analysis (reference value: 0.07%); format: functional
# [19] = tested on: Mahlavu; experiment: Induction of apoptosis in human Mahlavu cells assessed as viable cells at 1 uM after 48 hrs by Annexin V-FITC/propidium iodide staining-based flow cytometric analysis (reference value: 98.48%); format: functional; conditions: read-out: Activity
# [20] = tested on: Huh-7; experiment: Induction of apoptosis in human HuH7 cells assessed as early apoptotic cells at 1 uM after 48 hrs by Annexin V-FITC/propidium iodide staining-based flow cytometric analysis (reference value: 0.02%); format: functional
# [21] = tested on: Huh-7; experiment: Induction of apoptosis in human HuH7 cells assessed as viable cells at 1 uM after 48 hrs by Annexin V-FITC/propidium iodide staining-based flow cytometric analysis (reference value: 97.42%); format: functional; conditions: Huh-7, 48 h, read-out: Activity
# [22] = tested on: Mahlavu; experiment: Induction of apoptosis in human Mahlavu cells assessed as early apoptotic cells at 1 uM after 48 hrs by Annexin V-FITC/propidium iodide staining-based flow cytometric analysis (reference value: 0%); format: functional
# [23] = tested on: Huh-7; experiment: Induction of apoptosis in human HuH7 cells assessed as necrotic cells at 1 uM after 24 hrs by Annexin V-FITC/propidium iodide staining-based flow cytometric analysis (reference value: 0.03%); format: functional
# [24] = tested on: Huh-7; experiment: Induction of apoptosis in human HuH7 cells assessed as necrotic cells at 1 uM after 72 hrs by Annexin V-FITC/propidium iodide staining-based flow cytometric analysis (reference value: 0.43%); format: functional
# [25] = tested on: Mahlavu; experiment: Induction of apoptosis in human Mahlavu cells assessed as early apoptotic cells at 1 uM after 24 hrs by Annexin V-FITC/propidium iodide staining-based flow cytometric analysis (reference value: 0.09%); format: functional
# [26] = tested on: Huh-7; experiment: Induction of apoptosis in human HuH7 cells assessed as necrotic cells at 1 uM after 48 hrs by Annexin V-FITC/propidium iodide staining-based flow cytometric analysis (reference value: 0.02%); format: functional
# [27] = tested on: Huh-7; experiment: Induction of apoptosis in human HuH7 cells assessed as early apoptotic cells at 1 uM after 24 hrs by Annexin V-FITC/propidium iodide staining-based flow cytometric analysis (reference value: 0.17%); format: functional
# [28] = tested on: Huh-7; experiment: Induction of apoptosis in human HuH7 cells assessed as late apoptotic cells at 1 uM after 72 hrs by Annexin V-FITC/propidium iodide staining-based flow cytometric analysis (reference value: 2.34%); format: functional
# [29] = tested on: Mahlavu; experiment: Induction of apoptosis in human Mahlavu cells assessed as apoptotic body formation at 1 uM by Hoechst staining-based assay; format: functional, cell-based
# [30] = tested on: Mahlavu; experiment: Induction of apoptosis in human Mahlavu cells assessed as late apoptotic cells at 1 uM after 24 hrs by Annexin V-FITC/propidium iodide staining-based flow cytometric analysis (reference value: 1.28%); format: functional
# [31] = tested on: Mahlavu; experiment: Induction of apoptosis in human Mahlavu cells assessed as viable cells at 1 uM after 72 hrs by Annexin V-FITC/propidium iodide staining-based flow cytometric analysis (reference value: 96.05%); format: functional; conditions: read-out: Activity
# [32] = tested on: Mahlavu; experiment: Induction of apoptosis in human Mahlavu cells assessed as necrotic cells at 1 uM after 24 hrs by Annexin V-FITC/propidium iodide staining-based flow cytometric analysis (reference value: 0.13%); format: functional
# [33] = tested on: Mahlavu; experiment: Induction of apoptosis in human Mahlavu cells assessed as necrotic cells at 1 uM after 72 hrs by Annexin V-FITC/propidium iodide staining-based flow cytometric analysis (reference value: 0.22%); format: functional
# [34] = tested on: Huh-7; experiment: Induction of apoptosis in human HuH7 cells assessed as viable cells at 1 uM after 24 hrs by Annexin V-FITC/propidium iodide staining-based flow cytometric analysis (reference value: 97.30%); format: functional; conditions: Huh-7, 24 h, read-out: Activity
# [35] = tested on: Huh-7; experiment: Induction of apoptosis in human HuH7 cells assessed as late apoptotic cells at 1 uM after 24 hrs by Annexin V-FITC/propidium iodide staining-based flow cytometric analysis (reference value: 2.51%); format: functional
# [36] = tested on: Mahlavu; experiment: Induction of apoptosis in human Mahlavu cells assessed as late apoptotic cells at 1 uM after 72 hrs by Annexin V-FITC/propidium iodide staining-based flow cytometric analysis (reference value: 3.48%); format: functional
# [37] = tested on: Mahlavu; experiment: Induction of apoptosis in human Mahlavu cells assessed as early apoptotic cells at 1 uM after 72 hrs by Annexin V-FITC/propidium iodide staining-based flow cytometric analysis (reference value: 0.24%); format: functional
# [38] = tested on: Huh-7; experiment: Induction of apoptosis in human HuH7 cells assessed as late apoptotic cells at 1 uM after 48 hrs by Annexin V-FITC/propidium iodide staining-based flow cytometric analysis (reference value: 2.53%); format: functional
smiles,measurement,setting,value
COc1ccc2cc(CN3CCCCC3C(=O)[O-])c3cc(OC)c(OC)cc3c2c1.[K+] (configuration not stated),IC50,[1],Non-Toxic
same,IC50,[2]; hep 3b2,Not Active
same,IC50,[3],Not Active
same,IC50,[4],Not Active
same,IC50,[5]; hct-116,Not Active
same,IC50,[6]; snu-475,Not Active
same,IC50,[7]; mcf7,Not Active
same,IC50,[8],Not Active
same,IC50,[9],Not Active
COc1ccc2c3c(c4cc(OC)c(OC)cc4c2c1)CN1CCCCC1C3=O (configuration not stated),IC50,[1],Non-Toxic
same,pIC50,"[2]; Homo sapiens, Hep3B, 72 h, read-out: IC50",4.35
same,pIC50,"[3]; Homo sapiens, 72 h, read-out: IC50",5.30
same,pIC50,[4],4.46
same,pIC50,[5],5.09
same,pIC50,"[6]; Homo sapiens, SNU-475, 72 h, read-out: IC50",4.72
same,pIC50,[7],5.15
same,pIC50,[8],4.92
same,IC50,[9],Not Active
COc1ccc(/C=C(/C(=O)NCCCn2ccnc2)c2ccc(OC)c(OC)c2)cc1,IC50,[4],Not Active
same,IC50,[8],Not Active
COc1ccc2cc(C(=O)NCCCn3ccnc3)c3cc(OC)c(OC)cc3c2c1,pIC50,[4],4.27
same,pIC50,[8],4.72
COc1ccc(/C=C(/CNCCCn2ccnc2)c2ccc(OC)c(OC)c2)cc1,pIC50,[4],4.86
same,pIC50,[8],5.03
COc1ccc2cc(CNCCCn3ccnc3)c3cc(OC)c(OC)cc3c2c1,IC50,[4],Not Active
same,IC50,[8],Not Active
CC[C@@]1(O)C(=O)OCc2c1cc1n(c2=O)Cc2cc3ccccc3nc2-1,Activity,[10],Active
same,Activity,[11],Active
COc1ccc2c3c(c4cc(OC)c(OC)cc4c2c1)CN1CCCC[C@@H]1[C@@H]3O (racemic),pIC50,[12],6.85
same,viability at 1 µM,[13],92.7%
same,Activity,[14],29.29%
same,viability at 1 µM,[15],83%
same,Activity,[16],0%
same,Activity,[17],Active
same,Activity,[18],0.54%
same,viability at 1 µM,[19],70.2%
same,Activity,[20],0.07%
same,pIC50,[1],7.00
same,viability at 1 µM,[21],93%
same,Activity,[22],0%
same,Activity,[23],0.02%
same,Activity,[24],0.16%
same,Activity,[25],0.03%
same,pIC50,[4],< 7.30
same,Activity,[26],0.21%
same,pIC50,[5],8.15
same,Activity,[27],0.05%
same,Activity,[28],16.83%
same,Activity,[29],Active
same,pIC50,[7],7.68
same,pIC50,[8],7.77
same,Activity,[30],6.72%
same,viability at 1 µM,[31],29.4%
same,Activity,[32],0.58%
same,Activity,[33],1.59%
same,viability at 1 µM,[34],99.1%
same,Activity,[35],0.82%
same,Activity,[36],69.05%
same,Activity,[37],0%
same,Activity,[38],6.75%
COc1ccc2c3c(c4cc(OC)c(OC)cc4c2c1)CN1CCCC[C@@H]1[C@H]3O (racemic),pIC50,[12],6.10
same,viability at 1 µM,[13],96.2%
same,Activity,[14],5.9%
same,viability at 1 µM,[15],95%
same,Activity,[16],0.05%
same,Activity,[17],Active
same,Activity,[18],0.32%
same,viability at 1 µM,[19],93.8%
same,Activity,[20],0.07%
same,pIC50,[1],< 7.30
same,viability at 1 µM,[21],96.4%
same,Activity,[22],0%
same,Activity,[23],0.07%
same,Activity,[24],0.23%
same,Activity,[25],0.02%
same,pIC50,[4],< 7.30
same,Activity,[26],0.13%
same,pIC50,[5],7.37
same,Activity,[27],0%
same,Activity,[28],4.69%
same,Activity,[29],Active
same,pIC50,[7],7.80
same,pIC50,[8],6.51
same,Activity,[30],3.47%
same,viability at 1 µM,[31],88.9%
same,Activity,[32],0.33%
same,Activity,[33],0.61%
same,viability at 1 µM,[34],99.1%
same,Activity,[35],0.81%
same,Activity,[36],10.53%
same,Activity,[37],0%
same,Activity,[38],3.38%
